Assay results from ChEMBL document CHEMBL1138354, “2-(2'-((dimethylamino)methyl)-4'-(fluoroalkoxy)-phenylthio)benzenamine derivatives as serotonin transporter imaging agents” (J Med Chem, 2007).

Tests used:
[1] = system: Blood; assay: Biodistribution in iv dosed rat blood after 2 mins; type: ADME, organism-based; settings: in vivo
Outline: (§1)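 [18F]-labeled tracer was given to rats under isoflurane anesthesia: 0.2 ml sterile water with 1 mg/mL BSA and 10–100 μCi, into the femoral vein. Three rats per group. Animals were killed by cervical dislocation under anesthesia at the stated time. Organs were removed, weighed and counted. Uptake was calculated as percent dose against a 1% aliquot of the injected dose counted alongside.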

[2] = system: Lung; assay: Biodistribution in iv dosed rat lungs after 60 mins; type: ADME, organism-based; settings: in vivo, 1 h; outline: as §1
[3] = system: Heart; assay: Biodistribution in iv dosed rat heart after 60 mins; type: ADME, organism-based; settings: in vivo, 1 h; outline: as §1
[4] = system: Nucleic Acid; assay: Ratio of drug level in cortex to cerebellum in rat assessed as radioactivity after 240 mins; type: ADME, tissue-based; settings: in vivo, 4 h
[5] = system: Kidney; assay: Biodistribution in iv dosed rat kidney after 240 mins; type: ADME, organism-based; settings: in vivo, 4 h; outline: as §1
[6] = system: Heart; assay: Biodistribution in iv dosed rat heart after 240 mins; type: ADME, organism-based; settings: in vivo, 4 h; outline: as §1
[7] = system: Lung; assay: Biodistribution in iv dosed rat lungs after 2 mins; type: ADME, organism-based; settings: in vivo; outline: as §1
[8] = system: Zone of skin; assay: Biodistribution in iv dosed rat skin after 240 mins; type: ADME, organism-based; settings: in vivo, 4 h
[9] = system: Nucleic Acid; assay: Ratio of drug level in striatum to cerebellum in rat assessed as radioactivity after 60 mins; type: ADME, tissue-based; settings: in vivo, 1 h
[10] = system: Bone; assay: Biodistribution in iv dosed rat bone after 30 mins; type: ADME, organism-based, Bone element; settings: in vivo, 0.5 h; outline: as §1
[11] = system: Brain; assay: Biodistribution in iv dosed rat brain after 120 mins; type: ADME, organism-based; settings: in vivo, 2 h; outline: as §1
[12] = system: Nucleic Acid; assay: Ratio of drug level in cortex to cerebellum in rat assessed as radioactivity after 60 mins; type: ADME, tissue-based; settings: in vivo, 1 h
[13] = system: Muscle tissue; assay: Biodistribution in iv dosed rat muscle after 30 mins; type: ADME, organism-based; settings: in vivo, 0.5 h; outline: as §1
[14] = system: Lung; assay: Biodistribution in iv dosed rat lungs after 30 mins; type: ADME, organism-based; settings: in vivo, 0.5 h; outline: as §1
[15] = system: Spleen; assay: Biodistribution in iv dosed rat spleen after 2 mins; type: ADME, organism-based; settings: in vivo
[16] = system: Nucleic Acid; assay: Ratio of drug level in cortex to cerebellum in rat assessed as radioactivity after 30 mins; type: ADME, tissue-based; settings: in vivo, 0.5 h
Outline: (§2)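 Groups of three normal rats under isoflurane received the [18F] tracer (10–100 μCi in 0.2 ml sterile water containing 1 mg/mL BSA) into the femoral vein. They were killed by cervical dislocation under anesthesia at the stated time. Cortex, striatum, hippocampus, hypothalamus and cerebellum were dissected, weighed and gamma-counted. %dose/g was set against a 100-fold diluted dose aliquot, and each region was divided by cerebellum.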

[17] = system: Kidney; assay: Biodistribution in iv dosed rat kidney after 30 mins; type: ADME, organism-based; settings: in vivo, 0.5 h; outline: as §1
[18] = system: Nucleic Acid; assay: Ratio of drug level in hypothalamus to cerebellum in rat after 120 mins; type: ADME, tissue-based; settings: in vivo, 2 h
Outline: (§3)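 Rats, 3 per group, given ¹⁸F tracer (10–100 μCi, 0.2 ml sterile water with 1 mg/mL BSA) into the femoral vein under isoflurane. Brain regions, including hypothalamus, striatum and cerebellum, dissected, weighed and counted. % dose/g calculated against a 1% diluted aliquot of the dose. Region/cerebellum ratio is region %dose/g divided by cerebellum %dose/g. SD of the ratio propagated from both means and SDs.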

[19] = system: Kidney; assay: Biodistribution in iv dosed rat kidney after 120 mins; type: ADME, organism-based; settings: in vivo, 2 h; outline: as §1
[20] = system: Liver; assay: Biodistribution in iv dosed rat liver after 120 mins; type: ADME, organism-based; settings: in vivo, 2 h; outline: as §1
[21] = system: Blood; assay: Biodistribution in iv dosed rat blood after 30 mins; type: ADME, organism-based; settings: in vivo, 0.5 h; outline: as §1
[22] = system: Lung; assay: Biodistribution in iv dosed rat lungs after 120 mins; type: ADME, organism-based; settings: in vivo, 2 h; outline: as §1
[23] = system: Nucleic Acid; assay: Ratio of drug level in hippocampus to cerebellum in rat assessed as radioactivity after 240 mins; type: ADME, tissue-based; settings: in vivo, 4 h
[24] = system: Blood; assay: Biodistribution in iv dosed rat blood after 120 mins; type: ADME, organism-based; settings: in vivo, 2 h; outline: as §1
[25] = system: Striatum; assay: Biodistribution in iv dosed rat striatum assessed as radioactivity after 120 mins; type: ADME, organism-based; settings: in vivo, 2 h
[26] = system: Liver; assay: Biodistribution in iv dosed rat liver after 2 mins; type: ADME, organism-based; settings: in vivo; outline: as §1
[27] = system: Nucleic Acid; assay: Ratio of drug level in hypothalamus to cerebellum in rat after 30 mins; type: ADME, tissue-based; settings: in vivo, 0.5 h; outline: as §3
[28] = system: Brain; assay: Biodistribution in iv dosed rat brain after 60 mins; type: ADME, organism-based; settings: in vivo, 1 h; outline: as §1
[29] = system: Zone of skin; assay: Biodistribution in iv dosed rat skin after 2 mins; type: ADME, organism-based; settings: in vivo
[30] = system: Nucleic Acid; assay: Ratio of drug level in hypothalamus to cerebellum in rat assessed as radioactivity after 60 mins; type: ADME, tissue-based; settings: in vivo, 1 h
[31] = system: Bone; assay: Biodistribution in iv dosed rat bone after 120 mins; type: ADME, organism-based, Bone element; settings: in vivo, 2 h; outline: as §1
[32] = system: Nucleic Acid; assay: Ratio of drug level in striatum to cerebellum in rat assessed as radioactivity after 2 mins; type: ADME, tissue-based; settings: in vivo
[33] = system: Blood; assay: Biodistribution in iv dosed rat blood after 60 mins; type: ADME, organism-based; settings: in vivo, 1 h; outline: as §1
[34] = system: Spleen; assay: Biodistribution in iv dosed rat spleen after 30 mins; type: ADME, organism-based; settings: in vivo, 0.5 h
Outline: (§4)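 Rats, 3 per group, under isoflurane. ¹⁸F tracer (10–100 μCi) in 0.2 ml sterile water with 1 mg/mL BSA injected into the femoral vein. Killed by cervical dislocation under anesthesia at the stated time. Organs removed, weighed and counted. % dose/organ calculated against counts of a 1% diluted aliquot of the injected dose.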

[35] = system: Muscle tissue; assay: Biodistribution in iv dosed rat muscle after 120 mins; type: ADME, organism-based; settings: in vivo, 2 h; outline: as §1
[36] = system: Heart; assay: Biodistribution in iv dosed rat heart after 30 mins; type: ADME, organism-based; settings: in vivo, 0.5 h; outline: as §1
[37] = system: Striatum; assay: Biodistribution in iv dosed rat striatum assessed as radioactivity after 30 mins; type: ADME, organism-based; settings: in vivo, 0.5 h
[38] = system: Striatum; assay: Biodistribution in iv dosed rat striatum assessed as radioactivity after 2 mins; type: ADME, organism-based; settings: in vivo
[39] = system: Kidney; assay: Biodistribution in iv dosed rat kidney after 60 mins; type: ADME, organism-based; settings: in vivo, 1 h; outline: as §1
[40] = system: Heart; assay: Biodistribution in iv dosed rat heart after 2 mins; type: ADME, organism-based; settings: in vivo; outline: as §1
[41] = system: Liver; assay: Biodistribution in iv dosed rat liver after 60 mins; type: ADME, organism-based; settings: in vivo, 1 h; outline: as §1
[42] = system: Nucleic Acid; assay: Ratio of drug level in hypothalamus to cerebellum in rat after 2 mins; type: ADME, tissue-based; settings: in vivo
[43] = system: Muscle tissue; assay: Biodistribution in iv dosed rat muscle after 240 mins; type: ADME, organism-based; settings: in vivo, 4 h; outline: as §1
[44] = system: Brain; assay: Biodistribution in iv dosed rat brain after 30 mins; type: ADME, organism-based; settings: in vivo, 0.5 h; outline: as §1
[45] = system: Lung; assay: Biodistribution in iv dosed rat lungs after 240 mins; type: ADME, organism-based; settings: in vivo, 4 h; outline: as §1
[46] = system: Heart; assay: Biodistribution in iv dosed rat heart after 120 mins; type: ADME, organism-based; settings: in vivo, 2 h; outline: as §1
[47] = system: Bone; assay: Biodistribution in iv dosed rat bone after 2 mins; type: ADME, organism-based, Bone element; settings: in vivo; outline: as §1
[48] = system: Muscle tissue; assay: Biodistribution in iv dosed rat muscle after 60 mins; type: ADME, organism-based; settings: in vivo, 1 h; outline: as §1
[49] = system: Bone; assay: Biodistribution in iv dosed rat bone after 240 mins; type: ADME, organism-based, Bone element; settings: in vivo, 4 h; outline: as §1
[50] = system: Nucleic Acid; assay: Ratio of drug level in striatum to cerebellum in rat assessed as radioactivity after 120 mins; type: ADME, tissue-based; settings: in vivo, 2 h; outline: as §2
[51] = system: Nucleic Acid; assay: Ratio of drug level in hippocampus to cerebellum in rat assessed as radioactivity after 120 mins; type: ADME, tissue-based; settings: in vivo, 2 h; outline: as §2
[52] = system: Striatum; assay: Biodistribution in iv dosed rat striatum assessed as radioactivity after 240 mins; type: ADME, organism-based; settings: in vivo, 4 h
[53] = Partition coefficient, log P at pH 7.4; type: physicochemical; settings: octanol/water
[54] = system: Nucleic Acid; assay: Ratio of drug level in cortex to cerebellum in rat assessed as radioactivity after 2 mins; type: ADME, tissue-based; settings: in vivo
[55] = system: Blood; assay: Biodistribution in iv dosed rat blood after 240 mins; type: ADME, organism-based; settings: in vivo, 4 h; outline: as §1
[56] = system: Nucleic Acid; assay: Ratio of drug level in striatum to cerebellum in rat assessed as radioactivity after 30 mins; type: ADME, tissue-based; settings: in vivo, 0.5 h; outline: as §2
[57] = system: Liver; assay: Biodistribution in iv dosed rat liver after 240 mins; type: ADME, organism-based; settings: in vivo, 4 h; outline: as §1
[58] = system: Nucleic Acid; assay: Ratio of drug level in hippocampus to cerebellum in rat assessed as radioactivity after 60 mins; type: ADME, tissue-based; settings: in vivo, 1 h
[59] = system: Zone of skin; assay: Biodistribution in iv dosed rat skin after 120 mins; type: ADME, organism-based; settings: in vivo, 2 h; outline: as §4
[60] = system: Spleen; assay: Biodistribution in iv dosed rat spleen after 60 mins; type: ADME, organism-based; settings: in vivo, 1 h
[61] = system: Muscle tissue; assay: Biodistribution in iv dosed rat muscle after 2 mins; type: ADME, organism-based; settings: in vivo; outline: as §1
[62] = system: Zone of skin; assay: Biodistribution in iv dosed rat skin after 60 mins; type: ADME, organism-based; settings: in vivo, 1 h
[63] = system: Nucleic Acid; assay: Ratio of drug level in striatum to cerebellum in rat assessed as radioactivity after 240 mins; type: ADME, tissue-based; settings: in vivo, 4 h

Drug uptake [1]: 4.67 %ID | Drug uptake [2]: 3.44 %ID | Drug uptake [3]: 0.21 %ID | Ratio [4]: 3.21 | Drug uptake [5]: 1.53 %ID | Drug uptake [6]: 0.12 %ID | Drug uptake [7]: 10.3 %ID | Drug uptake [8]: 6.79 %ID | Ratio [9]: 2.76 | Drug uptake [10]: 8.17 %ID | Drug uptake [11]: 2.16 %ID | Ratio [12]: 2.41 | Drug uptake [13]: 15.9 %ID | Drug uptake [14]: 4.63 %ID | Drug uptake [15]: 1.05 %ID | Ratio [16]: 1.95 | Drug uptake [17]: 2.85 %ID | Ratio [18]: 3.7 | Drug uptake [19]: 2 %ID | Drug uptake [20]: 2.85 %ID | Drug uptake [21]: 5.7 %ID | Drug uptake [22]: 2.98 %ID | Ratio [23]: 2.99 | Drug uptake [24]: 6.19 %ID | Drug uptake [25]: 1.37 % ID/g | Drug uptake [26]: 11.1 %ID | Ratio [27]: 2.04 | Drug uptake [28]: 1.92 %ID | Drug uptake [29]: 5.3 %ID | Ratio [30]: 2.97 | Drug uptake [31]: 9.3 %ID | Ratio [32]: 0.96 | Drug uptake [33]: 7.05 %ID | Drug uptake [34]: 0.7 %ID | Drug uptake [35]: 10.2 %ID | Drug uptake [36]: 0.23 %ID | Drug uptake [37]: 1.09 % ID/g | Drug uptake [38]: 1.02 % ID/g | Drug uptake [39]: 2.44 %ID | Drug uptake [40]: 1.38 %ID | Drug uptake [41]: 3.45 %ID | Ratio [42]: 0.95 | Drug uptake [43]: 8.37 %ID | Drug uptake [44]: 1.88 %ID | Drug uptake [45]: 2.1 %ID | Drug uptake [46]: 0.19 %ID | Drug uptake [47]: 9.88 %ID | Drug uptake [48]: 15.5 %ID | Drug uptake [49]: 12.5 %ID | Ratio [50]: 2.84 | Ratio [51]: 2.23 | Drug uptake [52]: 0.98 % ID/g | logD [53]: 2.52 | Ratio [54]: 1.45 | Drug uptake [55]: 5.21 %ID | Ratio [56]: 1.86 | Drug uptake [57]: 2.13 %ID | Ratio [58]: 2.21 | Drug uptake [59]: 7.07 %ID | Drug uptake [60]: 0.68 %ID | Drug uptake [61]: 18.2 %ID | Drug uptake [62]: 7.86 %ID | Ratio [63]: 3.84
SMILES: CN(C)Cc1cc(OCC[18F])ccc1Sc1ccc(Br)cc1N
